Results pooled from the literature.
Each line is one published result; the experiments were not run side by side.
Organism: Staphylococcus aureus
Read-out: microbial killing

| Structure (SMILES) | method | strain | time | notes | MBC |
| --- | --- | --- | --- | --- | --- |
| COc1c(C)c(OC)c2c(c1C)OC(c1ccccc1)CC2=O (stereo not drawn) | broth dilution | ATCC25923 |  |  | > 5000 µg/mL |
| O=C(O)c1cn(C2CC2)c2cc(N3CCNCC3)c(F)cc2c1=O | broth dilution |  |  |  | 0.5 µg/mL |
| COc1c(C)c(OC(C)=O)c(C)c(O)c1C(=O)/C=C/c1ccccc1 | broth dilution | ATCC25923 |  |  | > 5000 µg/mL |
| O=C1NC(=S)N/C1=C\c1ccc(-c2ccc(N(c3ccccc3)c3ccccc3)cc2)cc1 | broth dilution | ATCC6538 |  |  | > 1000 µg/mL |
| COc1cc(NC(C)CCCNC(=S)NCCCC(C)Nc2cc(OC)cc3cccnc23)c2ncccc2c1.Cl.Cl (stereo not drawn) |  | ATCC43300 MRSA |  | drug-resistant strain | 10 to 20 µg/mL |
| CC(=O)NC[C@H]1CN(c2ccc(N3CCOCC3)c(F)c2)C(=O)O1 | broth dilution | ATCC6538 |  |  | > 64 µM |
| O=c1[nH]cc(F)c(=O)[nH]1 | broth dilution |  | 48 h |  | 1 µg/mL |
| N#CC(=Cc1cn(-c2ccccc2)nc1-c1ccccc1)C1=NC(=O)CS1 | broth dilution |  |  |  | 0.25 µg/mL |
| CCCCCCCCCCCC(=O)Oc1c(C)c(O)c(C(=O)/C=C/c2ccccc2)c(OC)c1C | broth dilution | ATCC25923 |  |  | > 5000 µg/mL |
| CCCCCCCCCCCCCCCC#CC(=O)O |  |  |  |  | 15.6 µg/mL |
| COc1c(C)c(OC(C)=O)c(C)c(OC(C)=O)c1C(=O)/C=C/c1ccccc1 | broth dilution | ATCC25923 |  |  | > 5000 µg/mL |
| Cc1cc(/C=C2\Sc3ccccc3N2CCCN2CCC(C)CC2)c2ccccc2[n+]1C.[I-] |  | ATCC29213 |  |  | 8 µg/mL |
| CCCC(=O)Oc1c(C)c(O)c(C(=O)/C=C/c2ccccc2)c(OC)c1C | broth dilution | ATCC25923 |  |  | > 5000 µg/mL |
| O=C1NC(=S)N/C1=C\c1c2ccccc2c(-c2ccc(N(c3ccccc3)c3ccccc3)cc2)c2ccccc12 | broth dilution | ATCC43300 |  |  | > 1000 µg/mL |
| COc1c(C)c(OC)c(C(=O)/C=C/c2ccccc2)c(OC)c1C | broth dilution | ATCC25923 |  |  | > 5000 µg/mL |
| O=C(O)CN1C(=O)/C(=C/c2c3ccccc3c(-c3ccc(N(c4ccccc4)c4ccccc4)cc3)c3ccccc23)SC1=S | broth dilution | ATCC43300 |  |  | > 1000 µg/mL |
| CCCCCCCCCC(=O)Oc1c(C)c(O)c(C(=O)/C=C/c2ccccc2)c(OC)c1C | broth dilution | ATCC25923 |  |  | > 5000 µg/mL |
| O=C(O)CN1C(=O)/C(=C/c2c3ccccc3c(-c3ccc(N(c4ccccc4)c4ccccc4)cc3)c3ccccc23)NC1=S | broth dilution | ATCC6538 |  |  | > 1000 µg/mL |
| CN[C@H](CC(C)C)C(=O)N[C@H]1C(=O)N[C@@H](CC(N)=O)C(=O)N[C@H]2C(=O)N[C@H]3C(=O)N[C@H](C(=O)N[C@H](C(=O)O)c4cc(O)cc(O)c4-c4cc3ccc4O)[C@H](O)c3ccc(c(Cl)c3)Oc3cc2cc(c3O[C@@H]2O[C@H](CO)[C@@H](O)[C@H](O)[C@H]2O[C@H]2C[C@](C)(N)[C@H](O)[C@H](C)O2)Oc2ccc(cc2Cl)[C@H]1O | broth dilution | ATCC6538 |  |  | 1 µM |
| O=C(O)CN1C(=O)/C(=C/c2ccc(-c3ccc(N(c4ccccc4)c4ccccc4)cc3)cc2)NC1=S | broth dilution | ATCC6538 |  |  | 3.9 µg/mL |
| Cc1c(NC(=O)CC2=NC(=O)CS2)c(=O)n(-c2ccccc2)n1C | broth dilution |  |  |  | 1 µg/mL |
